In one series the test system is Female BALB/c mice. Kind of series: 13-week daily oral toxicity study of TDF. The class given is in vivo, mouse. The conditions noted are these: for Clinical Chemistry, Day 29 and Day 92: CHO cholesterol, TRI triglycerides.
In a further series the test system is kidney gene expression. Kind of series: Toxicogenomics: microarray gene expression analysis of kidney. It counts as in vivo, mouse.
The test system of the next series is liver gene expression. Kind of series: Toxicogenomics: microarray gene expression analysis of liver. The class given is in vivo, mouse. The conditions noted are these: 1000 mg/kg TDF for 91 days vs vehicle. In outline: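 Female BALB/c mice received 1000 mg/kg by daily oral gavage for 91 days, or vehicle (50 mM trisodium citrate dihydrate), n=7 per group. They were killed on Day 92, 24 hr after the last dose. Total RNA from a 20–50 mg left liver lobe section was hybridized to Mouse Gene 1.0 ST arrays. Fold change versus vehicle was tested by t-test with Benjamini-Hochberg correction.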

A further series relates to Wistar rats. The conditions noted are these: 600 mg/kg TDF for 5 weeks; cited from earlier work.
For another series, the system named is rats. To be noted: oral 100 mg/kg TDF for 8 weeks; cited from earlier work.
Series [1] is classed as in vivo, mouse. In outline: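 Female BALB/c mice were gavaged daily (10 ml/kg) at 50, 500 or 1000 mg/kg; the vehicle was 50 mM trisodium citrate dihydrate. Tenofovir was quantified against 2.5–2000 ng/ml plasma standards using peak area ratio to indinavir and 1/y-weighted linear regression. Noncompartmental Cmax, Tmax and AUClast were derived.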
The mark [2] stands for this setting: kidney, 1000 mg/kg TDF for 91 days vs vehicle, regulation Down, p<0.05, N=7.
[3] abbreviates: kidney, 1000 mg/kg TDF for 91 days vs vehicle, regulation Up, p<0.05, N=7.

Where “and” joins values, the source holds several entries; their conditions need not be identical. Equal entries are not always repeated. Entries after “also recorded” stand apart in the source; their conditions may differ. Structures can show the parent of a compound that is named as a salt.

As for `CC(C)OC(=O)OCOP(=O)(CO[C@H](C)Cn1cnc2c(N)ncnc21)OCOC(=O)OC(C)C` [TDF, Tenofovir disoproxil fumarate], in the series with Female BALB/c mice (TDF 0, 50, 500 or 1000 mg/kg po daily for 1, 28 or 91 days), the Survival result is recorded as “All animals survived until their scheduled sacrifice”. In the series on Female BALB/c mice (TDF 50 mg/kg po daily), the “Clinical Observations: Gasping (incidence)” value turned out to be 0; the “Clinical Observations: Hunched Posture (incidence)” value is reported as 0; the “Clinical Observations: Hypoactivity (incidence)” value was found to be 0; the “Clinical Observations: Ruffled Fur (incidence)” value is 9 out of 35 and 9 of 35. Also, in the series on Female BALB/c mice (TDF 50 mg/kg po daily), the Mortality is 0; the “Clinical Chemistry, Day 29 and Day 92” value is reported as “^↓(CHO, TRI)”. Further, in the series on Female BALB/c mice (TDF 500 mg/kg po daily), the “Clinical Observations: Gasping (incidence)” value is 0; the “Clinical Observations: Hunched Posture (incidence)” value was determined as 0; the “Clinical Observations: Hypoactivity (incidence)” value came to 0; the “Clinical Observations: Ruffled Fur (incidence)” value is 9 out of 35 and 9 of 35. In the series with Female BALB/c mice (TDF 500 mg/kg po daily), the Mortality was found to be 0; the “Clinical Chemistry, Day 29 and Day 92” value is “^↓(CHO, TRI)”. Further, in the series on Female BALB/c mice (TDF 1000 mg/kg po daily), the “Clinical Observations: Gasping (incidence)” value was “two mice and 2 of 35”; the “Clinical Observations: Hunched Posture (incidence)” value was “one mouse and 1 of 35”; the “Clinical Observations: Hypoactivity (incidence)” value is “two mice and 2 of 35”; the “Clinical Observations: Ruffled Fur (incidence)” value is 31 out of 35 and 31 of 35. In addition, in the series on Female BALB/c mice (TDF 1000 mg/kg po daily), the “Histopathology: Liver (Days 29 and 92)” value is “Minimal/Mild Cytomegaly”; the Mortality is 0; the “Clinical Chemistry, Day 29 and Day 92” value is listed as “^↓(CHO, TRI)”. The “Body Weight” value in the series with Female BALB/c mice (TDF 1000 mg/kg po daily, vs control) is “significantly lower mean body weights; also recorded: ^↓(Days 36 and 43)”. In the series with Female BALB/c mice (TDF 1000 mg/kg, Day 119 necropsy), the “Liver cytomegaly after 4-week recovery” value is “not present; also recorded: not observed”. The “Decreases in cholesterol (CHO) and triglyceride (TRI) levels” value in the series with Female BALB/c mice (TDF 1000 mg/kg, study Days 29 and 92) is given as 30–48%. For the same compound, in the series with Female BALB/c mice (TDF 1000 mg/kg/day for 28 days, necropsy Day 29), the “Liver cytomegaly, minimal or mild (incidence)” value was 7 of 10. The “Liver cytomegaly, minimal or mild (incidence)” value with Female BALB/c mice (TDF 1000 mg/kg/day for 91 days, necropsy Day 92) is given as 6 of 15. Also, the “Histopathologic changes in the kidneys” value in the series with Female BALB/c mice (any dose group) is listed as “No histopathologic changes”. Besides, the “Fold change of gene expression in the kidney (all changes)” value in the series on kidney gene expression (1000 mg/kg TDF vs vehicle, Day 92) is on record as “less than 2 fold”. In the series with kidney gene expression (setting [2]), the “Fold Change, Cyp4b1” value worked out at 1.60 fold and the “Fold Change, Polr3e” value was determined as 1.87 fold. Moreover, in the series on kidney gene expression (setting [3]), the “Fold Change, Gm10804 (predicted gene 10804)” value is 1.65 fold and the “Fold Change, Rorc (RAR-related orphan receptor gamma)” value was 1.77 fold. In the series with liver gene expression (down expressed, p<0.05, N=7), the “Fold Change, Cml3 (camello-like 3)” value came out at 2.08 fold; the “Fold Change, Gm4952” value is listed as 2.15 fold; the “Fold Change, Gm15401” value turned out to be 2.44 fold; the “Fold Change, Rgs16” value was determined as 2.86 fold. Moreover, in the series on liver gene expression (down expressed, p<0.05, N=7), the “Fold Change, Serpinb1a” value is recorded as 2.70 fold. In the series with liver gene expression (upward expressed, p<0.05, N=7), the “Fold Change, Gria3” value stood at 3.34 fold; the “Fold Change, Phlda3” value is recorded as 2.41 fold; the “Fold Change, Rdh11” value is 2.09 fold; the “Fold Change, Snord116” value is recorded as 2.15 fold. The “Fold Change, Sult1e1” value with liver gene expression (upward expressed, p<0.05, N=7) is 4.39 fold. For the same compound, in the series with liver gene expression (upward expressed, p<0.05, N=7, 1000 mg/kg), the “Fold Change, Cdkn1a (cyclin-dependent kinase inhibitor 1A, P21)” value is 3.7 fold and 3.70 fold. The Nephrotoxicity entry in the series on Wistar rats is “nephrotoxicity was observed”. Also, in the series on rats, the Renal toxicity entry is “induced renal toxicity”.
For `C[C@H](Cn1cnc2c(N)ncnc21)OCP(=O)(O)O` [Tenofovir], the Liver cytomegaly result with Female BALB/c mice (50 or 500 mg/kg/day) is recorded as “not present”. Moreover, the “Mouse AUC plasma level of tenofovir relative to healthy volunteers” value in series [1] (after 1000 mg/kg dose, human value ref 29) is “approximately eight”. Besides, the “Accumulation between dosing Days 1 and 91 (Cmax or AUC)” value in series [1] (plasma tenofovir, oral TDF 50-1000 mg/kg daily) was “no evidence of accumulation”.

The record behind these values is paper PMC4334733 (International journal of toxicology, 2015).
